Rows were chosen to be rich in hits. Some 0.55% of all compounds tested hit in one or more screens of this group.
OXTR ag – human OXTR agonists, primary screen, fluorescence, CHO-OTR cells, Fluo-8 calcium. Oxytocin receptor (Homo sapiens), P30559. Fluo-8 calcium fluorescence; normalized: DMSO 0%, oxytocin 100%. activation, % at 3 µM. 320,000 tested, 0.32% active. AID 2435, 2010;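 active = activation above the mean of all tested compounds plus 3 SD, cutoff set per screening run, cut at about 20% in these data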;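 also: peak over basal fluorescence ratio from a 100 s FLIPR kinetic read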
Target sequence (P30559 whole entry, looked up): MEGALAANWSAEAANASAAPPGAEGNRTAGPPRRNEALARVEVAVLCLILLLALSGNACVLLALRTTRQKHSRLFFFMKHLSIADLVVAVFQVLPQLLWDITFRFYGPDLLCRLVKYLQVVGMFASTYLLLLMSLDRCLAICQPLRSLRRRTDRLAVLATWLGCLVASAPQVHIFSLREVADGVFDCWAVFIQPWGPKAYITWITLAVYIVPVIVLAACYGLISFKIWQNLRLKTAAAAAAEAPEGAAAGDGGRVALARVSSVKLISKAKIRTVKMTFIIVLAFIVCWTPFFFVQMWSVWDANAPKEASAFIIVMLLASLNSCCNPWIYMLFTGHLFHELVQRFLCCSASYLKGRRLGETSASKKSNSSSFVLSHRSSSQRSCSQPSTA
TRPN1 ag – zebrafish TRPN1 channel agonists, primary screen, cell-based, HEK293, calcium fluorescence. transient receptor potential cation channel N1 (TRPN1/NompC), Danio rerio. HEK293 zebrafish TRPN1-YFP, Fluo-8 calcium fluorescence; 100% = response to 87 µM carbachol. activation, % at 3 µM. 220,000 tested, 0.18% active. AID 1424, 2008;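 active = activation above its plate's cutoff, the mean activation of test wells on that plate plus 3 SD, cut at about 19% in these data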;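 also: 0% = DMSO alone and 100% = 87 µM carbachol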
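Material: zebrafish TRPN1-YFP in HEK293 cells; Doses: single test compound dose, 3 µM nominal, 0.3% DMSO; Timing: dye loading 1 h at 37 °C, then 30 min room temperature; Technique: intracellular calcium fluorescence with Fluo-8; Benchmarks: high carbachol 87 µM, low DMSO alone.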
V1aR counter – agonists of human V1a receptor, primary screen, counter-screen for OXTR agonist project, fluorescence, CHO-V1R cells | Vasopressin V1a receptor (Homo sapiens), P37288 | Fluo-8 calcium fluorescence, agonist mode; 0% DMSO, 100% 3 nM vasopressin | activation, % at 3 µM | 320,000 tested, 0.25% active | AID 2797, 2010;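 active = activation above the mean activation of all tested compounds plus 3 SD, per screening run, cut at about 20% in these data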;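 also: signal is peak over basal fluorescence ratio across a 100 second FLIPR read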
TRPML3 agonist – human TRPML3 channel agonists, primary screen, cell-based, HEK293 TRPML3-YFP, Fluo-8 calcium fluorescence, 3 µM; AID 1448, 2008; 100% = the carbachol control signal; activation, % at 3 µM; 220,000 tested, 0.29% active;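 active = activation above its plate's cutoff, the mean activation of the plate's test wells plus 3 SD, cut at about 12% in these data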;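 also: 0% = DMSO only wells and 100% = carbachol wells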
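Material: TRPML3-YFP stable HEK293 cells | Dosing: One concentration, 3 µM nominal, 0.3% DMSO | Timing: 125 s total fluorescence read per well | Technique: Fluo-8 calcium dye fluorescence, ex 470-495, em 515-575 nm | Measure: Percent activation from peak-to-basal fluorescence ratio, scaled between DMSO and carbachol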
OXTR potentiate – human OXTR potentiators, primary screen, fluorescence, CHO-OTR cells, Fluo-8 calcium; Oxytocin receptor (Homo sapiens), P30559; Fluo-8 calcium fluorescence, potentiator mode; 0% = oxytocin EC15, 100% = EC100; activation, % at 3 µM; 320,000 tested, 0.061% active;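 active = activation above that plate's cutoff, the mean activation of tested compounds plus 3 SD, cut at about 6.6% in these data, passing the limit was not always enough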;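 also: 100% uses oxytocin at 75 nM as the full agonist control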
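Measured by – Fluo-8 calcium dye fluorescence · Test system – human OTR in CHO cells · Dosing – one concentration, 3.0 µM compound · Controls – EC15 oxytocin alone as 0%, 75 nM oxytocin as 100% · Evaluation – normalized max/min fluorescence ratio, % activation · Timing – 6 min pre-incubation, 100 s read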
OXTR ag confirm – human OXTR agonists, confirmation, fluorescence, CHO-OTR cells, triplicate; 390 tested, 20% active; Fluo-8 calcium fluorescence, agonist; shares compounds with OXTR ag; activation, % at 3 µM;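 active = mean activation above about 20% derived from the earlier single-dose screen, limit read from the data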;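 also: peak over minimum fluorescence ratio per well during a 100 second FLIPR read; 0% = DMSO alone and 100% = oxytocin high control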
V1R ag counter 3x – V1a receptor agonists, calcium signal, counter-screen for OXTR agonist project, triplicate, fluorescence, CHO-V1R cells; shares compounds with OXTR ag; Fluo-8 calcium fluorescence; activation, % at 3 µM; 390 tested, 10% active;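 active = mean activation over triplicate exceeds the hit threshold set in the earlier primary screen, cut at about 20% in these data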;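 also: peak over basal fluorescence ratio within a 100 second read; 0% = DMSO alone and 100% = 3 nM vasopressin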
Starred values were filed as active, the others as inactive.

COc1ccc(/C=C2\CCc3ccccc3C2=O)cc1Cn1nc(C)cc1C was read as OXTR ag 23*, TRPN1 ag 0, V1aR counter 20, TRPML3 agonist -1, OXTR potentiate -16, OXTR ag confirm 5 and V1R ag counter 3x 3.
Screening CC(NCC(O)COc1ccc2ccccc2c1)c1ccccc1 (stereo not given) returned OXTR ag 22*, V1aR counter 13, OXTR potentiate -18, OXTR ag confirm 10 and V1R ag counter 3x 7.
For COC(=O)c1ccc(/C(O)=C(\C#N)c2nc3ccccc3s2)cc1 the results were OXTR ag 9, TRPN1 ag 6, V1aR counter 10, TRPML3 agonist 4 and OXTR potentiate -9.
`O=C(COc1ccc2ccc(=O)oc2c1)Nc1cccc(S(=O)(=O)N2CCCCC2)c1` gave OXTR ag 21*, V1aR counter 12, OXTR potentiate -10, OXTR ag confirm 8 and V1R ag counter 3x 9.
Screening COc1ccc(/C=C2/SC(=S)N(NS(=O)(=O)c3ccccc3)C2=O)cc1 returned OXTR ag 0, V1aR counter 3 and OXTR potentiate -6.
Screening Cc1ccnc(N/C=C(\C#N)c2nc(-c3cccc(Br)c3)cs2)c1 returned OXTR ag 31*, TRPN1 ag 4, V1aR counter 20, TRPML3 agonist 2, OXTR potentiate -9, OXTR ag confirm 128* and V1R ag counter 3x 162*.
Screening Cc1cc(/C=C2\C(=N)N3C(SCc4ccccc4)=NSC3=NC2=O)c(C)n1Cc1ccccc1 returned OXTR ag 0, TRPN1 ag 0, V1aR counter 0, TRPML3 agonist 1 and OXTR potentiate -7.
For Nc1nc2ccccc2n1CCOc1ccc(Br)cc1 the results were OXTR ag 21*, V1aR counter 7, OXTR potentiate -15, OXTR ag confirm 1 and V1R ag counter 3x 0.
`CCc1ccc(Nc2cc(=O)n(C3CCCCC3)c(=O)[nH]2)cc1` gave OXTR ag 25*, TRPN1 ag 8, V1aR counter 17, TRPML3 agonist 7, OXTR potentiate -16, OXTR ag confirm 33* and V1R ag counter 3x 30*.
Screening O=C(C/C=N\OCc1ccc([N+](=O)[O-])cc1)Nc1ccccc1 returned OXTR ag 3, TRPN1 ag -1, V1aR counter 3, TRPML3 agonist 0 and OXTR potentiate -7.
For Cc1ccc(Oc2ccc(NC(=O)C3=CC=CN4CCS(=O)(=O)N=C34)cc2)cc1 the results were OXTR ag 24*, V1aR counter 7, OXTR potentiate -12, OXTR ag confirm 9 and V1R ag counter 3x 2.
Screening CCN(CC)S(=O)(=O)c1ccc(C(=O)Nc2nnc(-c3ccco3)o2)cc1 returned OXTR ag -1, TRPN1 ag -1, V1aR counter -1, TRPML3 agonist -1 and OXTR potentiate -1.
`CCOC(=O)CN1C(=O)S/C(=C/c2ccc3c(c2)n(C)c(=O)n3C)C1=O` gave OXTR ag 1, TRPN1 ag 0, V1aR counter 0, TRPML3 agonist 0 and OXTR potentiate -2.
O=C(COC(=O)c1cc(S(=O)(=O)N2CCCC2)ccc1O)Nc1ccc(SC(F)F)cc1 was read as OXTR ag 21*, V1aR counter 17, OXTR potentiate -11, OXTR ag confirm 15 and V1R ag counter 3x 13.
Screening Cc1c(NC(=S)Nc2ccc(Cl)cc2)c(=O)n(-c2ccccc2)n1C returned OXTR ag 0, TRPN1 ag 1, V1aR counter 2, TRPML3 agonist 1 and OXTR potentiate -2.
`Cc1ccc(Cl)cc1N1CCN(CC(=O)Nc2ccc(CN3CCCCC3)cc2)CC1` gave OXTR ag 28*, TRPN1 ag 14, V1aR counter 12, TRPML3 agonist 9, OXTR potentiate -14, OXTR ag confirm 19 and V1R ag counter 3x 13.
For Oc1ccccc1CNc1cnc2ccccc2c1 the results were OXTR ag 22*, TRPN1 ag 3, V1aR counter 13, TRPML3 agonist 1, OXTR potentiate -14, OXTR ag confirm 13 and V1R ag counter 3x 13.
CC1CCN(CC2C(=O)O[C@@H]3C[C@@]4(C)CCC[C@H](C)C4=C[C@H]23)CC(C)(C)C1 (stereo not given in full) was read as OXTR ag -2, V1aR counter 0 and OXTR potentiate 3.
Screening COc1ccc(CNc2nc3ccccc3n2C)c(OC)c1 returned OXTR ag 4, TRPN1 ag 0, V1aR counter 4, TRPML3 agonist 0 and OXTR potentiate 1.
Screening COc1cccc(-c2nnc(NC(=O)c3ccc4ncsc4c3)o2)c1 returned OXTR ag -1, TRPN1 ag 0, V1aR counter 0, TRPML3 agonist 0 and OXTR potentiate 0.
Screening C=CCN(CC=C)C(=O)c1cc2ccccc2c(=O)o1 returned OXTR ag 0, TRPN1 ag 1, V1aR counter 0, TRPML3 agonist 0 and OXTR potentiate 5.
For COc1ccc(-n2c(COc3cccc4ccccc34)nnc2SC(C)C(=O)O)cc1 (stereo not given) the results were OXTR ag 0, TRPN1 ag -1, V1aR counter 0, TRPML3 agonist 1 and OXTR potentiate 0.
For CCOc1ccccc1N1CCN(S(=O)(=O)c2ccc(F)c(F)c2)CC1 the results were OXTR ag -3, TRPN1 ag -1, V1aR counter -2, TRPML3 agonist 1 and OXTR potentiate -13.
CCOc1ccc(NS(=O)(=O)c2ccc(C(=O)NCC3(N(C)C)CCCCC3)cc2)cc1 was read as OXTR ag 24*, V1aR counter 19, OXTR potentiate -21, OXTR ag confirm 12 and V1R ag counter 3x 8.
Screening CC(Oc1ccc(F)cc1)C(=O)Nc1ccc(S(=O)(=O)NC2=NCCCCC2)cc1 (stereo not given) returned OXTR ag 25*, V1aR counter 15, OXTR potentiate -12, OXTR ag confirm 28* and V1R ag counter 3x 20.
For CC(=O)c1ccc(NC(=O)CN2CCCCCC2)cc1 the results were OXTR ag 21*, V1aR counter 1, OXTR potentiate -7, OXTR ag confirm 1 and V1R ag counter 3x 0.
Cc1onc(-c2ccccc2)c1C(=O)Nc1ncc([N+](=O)[O-])s1 was read as OXTR ag 21*, V1aR counter 10, OXTR potentiate -14, OXTR ag confirm 16 and V1R ag counter 3x 12.

Bioassay records from PubChem BioAssay.
